Experimental data as given in ChEMBL document CHEMBL5576140, “Computational Design of Pore-Forming Peptides with Potent Antimicrobial and Anticancer Activities” (J Med Chem, 2024).
Activity calls are given as the source filed them. The calls are words filed in the database; no cut-off is given here.

Tests used:
[1] = Toxicity against reconstructed human skin model assessed as tissue viability at 50 uM incubated for 1 hr followed by compound washout measured after 42 hrs by MTT assay; format: tissue-based, Skin of body; conditions: read-out: Activity
Procedure, shortened: (§1)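 Reconstructed human epidermis with stratum corneum, per OECD TG 439 skin irritation guideline. Tissues exposed 1 h to peptide at 50 μM, then 42 h post-treatment incubation. Viability read by MTT. Controls were SDS and melittin.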

[2] = test system: MDA-MB-435; assay: Anti-cancer activity against human MDA-MB-435 cells incubated for 72 hrs by Cell Titer Glo assay; format: functional, cell-based; conditions: MDA-MB-435, 72 h
[3] = test system: Mus musculus; assay: Induction of wound healing activity in immunosuppressed Balb/c mouse excisional dorsal wound infection model infected with Acinetobacter baumannii NCTC 13301 assessed as closed wound at about 10 mg/kg treated for 7 days once daily measured after 20 days; format: functional, organism-based; conditions: time 20.0 day
[4] = test system: HCT-15; assay: Anti-cancer activity against human HCT-15 cells incubated for 72 hrs by Cell Titer Glo assay; format: functional, cell-based; conditions: HCT-15, 72 h
[5] = test system: Mus musculus; assay: Induction of wound healing activity in immunosuppressed Balb/c mouse excisional dorsal wound infection model infected with Acinetobacter baumannii NCTC 13301 assessed as area of serocellular crust at about 10 mg/kg treated for 7 days once daily measured after 20 days; format: functional; conditions: time 20 day
[6] = test system: MOLT-4; assay: Anti-cancer activity against human MOLT-4 cells incubated for 72 hrs by Cell Titer Glo assay; format: functional, cell-based; conditions: MOLT-4, 72 h
[7] = Cytotoxicity against human granulocytes assessed as deleterious effect upto 50 uM by flow cytometry; format: toxicity, cell-based; conditions: granulocyte
Procedure, shortened: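 Whole blood from a healthy donor treated with peptides up to 50 μM; effect on B and T lymphocytes, granulocytes and monocytes assessed.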

[8] = test system: HL-60; assay: Anti-cancer activity against human HL-60 cells incubated for 72 hrs by Cell Titer Glo assay; format: functional, cell-based; conditions: HL-60, 72 h
[9] = test system: MCF7; assay: pH-dependent anticancer activity against human MCF7 cells in PBS medium at 10 uM incubated for 1 hr; format: functional, cell-based
Procedure, shortened: (§2)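 Cells cultured in RPMI, DMEM or PBS, each adjusted to pH 8, 7 or 6, plus one unadjusted (~7.6). Peptide at 10 μM for only 1 h, to limit pH drift from CO₂-bicarbonate buffering. Cell viability read. Controls were melittin, ampicillin and PBS. Two independent repetitions; effects analysed by ANOVA.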

[10] = test system: Acinetobacter baumannii; assay: Depolarization of cytoplasmic membrane in Acinetobacter baumannii ATCC 19606 at MIC measured for 45 mins by DiSC3-(5) dye based assay; format: functional, organism-based
Procedure, shortened: (§3)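 Bacteria loaded with membrane-potential dye DiSC3-(5), then treated with peptide at its MIC for the respective strain; depolarization read as rise in dye fluorescence; polymyxin B and levofloxacin as reference antibiotics.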

[11] = test system: HCT-116; assay: Anti-cancer activity against human HCT-116 cells incubated for 72 hrs by Cell Titer Glo assay; format: functional, cell-based; conditions: HCT-116, 72 h
[12] = test system: RPMI-8226; assay: Anti-cancer activity against human RPMI-8226 cells incubated for 72 hrs by Cell Titer Glo assay; format: functional, cell-based; conditions: RPMI-8226, 72 h
[13] = test system: HL-60; assay: pH-dependent anticancer activity against human HL-60 cells in DMEM medium at 10 uM incubated for 1 hr; format: functional, cell-based; procedure, shortened: as §2
[14] = test system: CAKI-1; assay: Anti-cancer activity against human CAKI-1 cells incubated for 72 hrs by Cell Titer Glo assay; format: functional, cell-based; conditions: CAKI-1, 72 h
[15] = test system: K562; assay: Anti-cancer activity against human K562 cells incubated for 72 hrs by Cell Titer Glo assay; format: functional, cell-based; conditions: K562, 72 h
[16] = test system: Staphylococcus aureus; assay: Antimicrobial activity against Staphylococcus aureus NE1740 harboring single transposon insertion mutation in staphopain A at 30 uM incubated for 18 hrs relative to control; format: functional
Procedure, shortened: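 CA-MRSA USA300 LAC derivative JE2 and single transposon insertion mutants derived from JE2, each lacking an extracellular protease gene, were exposed to peptides up to 30 μM. The read-out was percent growth inhibition. Peptides were dissolved in PBS, and tests were run in triplicate.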

[17] = test system: NCI-H460; assay: Anti-cancer activity against human NCI-H460 cells incubated for 72 hrs by Cell Titer Glo assay; format: functional, cell-based; conditions: NCI-H460, 72 h
[18] = Toxicity against reconstructed human skin model assessed as irritation at 50 uM incubated for 1 hr followed by compound washout measured after 42 hrs by MTT assay; format: tissue-based, Skin of body; procedure, shortened: as §1
[19] = test system: Klebsiella pneumoniae; assay: Depolarization of cytoplasmic membrane in Klebsiella pneumoniae ATCC 13883 at MIC measured for 45 mins by DiSC3-(5) dye based assay; format: functional, organism-based; procedure, shortened: as §3
[20] = test system: K562; assay: pH-dependent anticancer activity against human K562 cells in RPMI medium at 10 uM incubated for 1 hr; format: functional, cell-based; procedure, shortened: as §2
[21] = test system: MCF7; assay: Anti-cancer activity against human MCF7 cells incubated for 72 hrs by Cell Titer Glo assay; format: functional, cell-based; conditions: MCF7, 72 h
[22] = test system: MCF7; assay: pH-dependent anticancer activity against human MCF7 cells in DMEM medium at 10 uM incubated for 1 hr; format: functional, cell-based; procedure, shortened: as §2
[23] = test system: Acinetobacter baumannii; assay: Anti-infective activity against Acinetobacter baumannii ATCC 19606 infected in neutropenic CD-1 mouse deep thigh infection model assessed as reduction in bacterial load at 0.16 mg/kg, ip measured after 4 days; format: functional, organism-based; conditions: time 4.0 day
Procedure, shortened: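 Neutropenic mice infected intramuscularly in right thigh with 10⁶ cells per mL A. baumannii ATCC 19606; single intraperitoneal peptide dose at 10× MIC; bacterial load determined 4 days after treatment (euthanized day 8); n = 6 per group from three inocula; one-way ANOVA with Dunnett's test versus untreated.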

[24] = test system: HCT-116; assay: pH-dependent anticancer activity against human HCT-116 cells in RPMI medium at 10 uM incubated for 1 hr; format: functional, cell-based; procedure, shortened: as §2
[25] = test system: SK-OV-3; assay: Anti-cancer activity against human SK-OV-3 cells incubated for 72 hrs by Cell Titer Glo assay; format: functional, cell-based; conditions: SK-OV-3, 72 h
[26] = test system: Mus musculus; assay: Induction of wound healing activity in immunosuppressed Balb/c mouse excisional dorsal wound infection model infected with Acinetobacter baumannii NCTC 13301 assessed as reduction in necrosis of epidermal tissue at wound edges at about 10 mg/kg treated for 7 days once daily; format: functional, organism-based; conditions: time 7.0 day
[27] = test system: HL-60; assay: pH-dependent anticancer activity against human HL-60 cells in PBS medium at 10 uM incubated for 1 hr; format: functional, cell-based; procedure, shortened: as §2
[28] = Hemolytic activity against human RBC incubated for 1 hr by microplate reader analysis; format: toxicity, cell-based, Erythrocyte; conditions: red blood cells (erythrocytes)
Procedure, shortened: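 Human red blood cells exposed to peptides up to 50 μM; hemolysis measured, IC50 derived where reached.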

[29] = test system: MOLM-13; assay: Anti-cancer activity against human MOLM-13 cells incubated for 24 hrs by WST assay; format: functional, cell-based; conditions: MOLM-13, 24 h
[30] = test system: Escherichia coli; assay: Induction of outer membrane permeabilization in Escherichia coli ATCC 11775 measured for 20 mins by NPN uptake assay; format: functional, organism-based
[31] = Toxicity in immunosuppressed Balb/c mouse excisional dorsal wound infection model infected with Acinetobacter baumannii NCTC 13301 assessed as body weight loss at about 10 mg/kg treated for 7 days once daily measured after 45 days; format: organism-based; conditions: in vivo, 1080 h, time 45 day
Procedure, shortened: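 Excisional dorsal wound model in immunosuppressed mice infected with 5 × 10⁴ cells per mL of A. baumannii. Treated, PBS-treated and untreated groups were compared. Body weight and survival were followed for 45 days.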

[32] = test system: Staphylococcus aureus; assay: Depolarization of cytoplasmic membrane in Staphylococcus aureus ATCC 12600 at MIC measured for 45 mins by DiSC3-(5) dye based assay; format: functional, organism-based; procedure, shortened: as §3

H-KKKKLKKILKKLFQFINQLDNQLQDIKQNK-NH2
viability at 1 h, 50 µM [1]: 100% | IC50 [2]: 1000 nM | Activity [3]: Active | IC50 [4]: 1000 nM | Activity [5]: <10 mm2 | IC50 [6]: 1000 nM | Activity [7]: Non-Toxic | IC50 [8]: 1000 nM | Activity [9]: Active | Activity [10]: Active | IC50 [11]: 1000 nM | IC50 [12]: 1000 nM | Activity [13]: Active | IC50 [14]: 1000 nM | IC50 [15]: 1000 nM | inhibition at 30 µM [16]: < 45% | IC50 [17]: 1000 nM | Activity [18]: Non-Toxic | Activity [19]: Active | Activity [20]: Active | IC50 [21]: 1000 nM | Activity [22]: Active | Activity [23]: Active | Activity [24]: Active | IC50 [25]: 1000 nM | Activity [26]: Active | Activity [27]: Active | IC50 at 1 h [28]: > 50000 nM | IC50 [29]: ≤ 10000 nM | Activity [30]: Active | Activity [31]: Toxic | Activity [32]: Active
